Reference: ChEMBL document CHEMBL1124999, “3-Phenyl analogues of 2-[[[2-(2,6-dimethoxyphenoxy)ethyl]amino]-methyl]-1,4-benzodioxan (WB 4101) as highly selective alpha 1-adrenoceptor antagonists” (J Med Chem, 1990)

How the values were obtained:
[1] = target: T1, Adrenergic receptor alpha-2 (Rattus norvegicus, UniProt P22086+P19328+P22909); experiment: pA2 value was measured in Alpha-2 adrenergic receptor against clonidine in rat vas deferens.
T1 sequence (P22086 whole entry): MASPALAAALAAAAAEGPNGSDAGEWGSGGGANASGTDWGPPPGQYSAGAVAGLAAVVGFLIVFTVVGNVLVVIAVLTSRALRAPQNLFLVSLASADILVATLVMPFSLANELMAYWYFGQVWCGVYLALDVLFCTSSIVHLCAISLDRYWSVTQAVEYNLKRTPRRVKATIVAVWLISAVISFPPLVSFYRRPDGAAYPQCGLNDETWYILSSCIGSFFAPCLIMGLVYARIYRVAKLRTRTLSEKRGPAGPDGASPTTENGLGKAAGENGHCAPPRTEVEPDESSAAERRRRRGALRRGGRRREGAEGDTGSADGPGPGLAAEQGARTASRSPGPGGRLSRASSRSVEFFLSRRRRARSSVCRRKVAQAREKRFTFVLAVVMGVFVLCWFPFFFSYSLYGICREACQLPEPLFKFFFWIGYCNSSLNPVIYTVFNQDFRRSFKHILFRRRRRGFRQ
T1 sequence (P19328 whole entry): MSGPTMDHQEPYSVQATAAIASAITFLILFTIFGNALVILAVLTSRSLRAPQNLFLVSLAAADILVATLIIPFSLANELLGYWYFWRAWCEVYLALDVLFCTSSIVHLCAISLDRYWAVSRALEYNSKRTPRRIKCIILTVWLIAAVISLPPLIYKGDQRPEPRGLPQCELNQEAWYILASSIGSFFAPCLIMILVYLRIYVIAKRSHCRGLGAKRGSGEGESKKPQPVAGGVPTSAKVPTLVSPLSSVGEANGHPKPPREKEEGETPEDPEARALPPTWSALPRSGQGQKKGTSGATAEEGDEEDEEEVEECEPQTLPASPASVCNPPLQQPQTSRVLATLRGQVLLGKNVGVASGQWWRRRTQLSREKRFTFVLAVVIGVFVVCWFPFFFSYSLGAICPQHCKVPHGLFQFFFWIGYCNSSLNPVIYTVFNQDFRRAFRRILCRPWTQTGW
T1 sequence (P22909 whole entry): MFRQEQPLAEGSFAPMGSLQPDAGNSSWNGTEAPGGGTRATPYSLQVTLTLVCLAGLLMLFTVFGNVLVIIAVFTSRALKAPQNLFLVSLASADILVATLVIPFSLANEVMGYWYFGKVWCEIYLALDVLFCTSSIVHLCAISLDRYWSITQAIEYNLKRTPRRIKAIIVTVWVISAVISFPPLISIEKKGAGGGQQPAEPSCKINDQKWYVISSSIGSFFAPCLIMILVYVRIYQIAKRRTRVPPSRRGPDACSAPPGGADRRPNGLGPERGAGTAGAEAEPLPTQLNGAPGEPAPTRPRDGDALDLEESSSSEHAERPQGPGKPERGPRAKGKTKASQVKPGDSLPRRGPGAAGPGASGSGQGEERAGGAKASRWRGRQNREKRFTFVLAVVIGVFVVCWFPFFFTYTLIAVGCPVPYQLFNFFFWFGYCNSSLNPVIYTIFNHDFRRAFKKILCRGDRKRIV
In short: (§1)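 Schild analysis with slope constrained to -1.0. Log(DR−1) was measured at three antagonist concentrations for α1 (norepinephrine) and four for α2 (clonidine), each tested at least five times. DR is the agonist ED50 with antagonist divided by that without. Curve parallelism was checked by linear regression (p < 0.05). Values are ± standard error of estimate.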

[2] = target: T2, Adrenergic receptor alpha-1 (Rattus norvegicus, UniProt P15823+P23944+P43140); experiment: pA2 value was measured in Alpha-1 adrenergic receptor against norepinephrine in rat vas deferens.; in short: as §1
T2 sequence (P15823 whole entry): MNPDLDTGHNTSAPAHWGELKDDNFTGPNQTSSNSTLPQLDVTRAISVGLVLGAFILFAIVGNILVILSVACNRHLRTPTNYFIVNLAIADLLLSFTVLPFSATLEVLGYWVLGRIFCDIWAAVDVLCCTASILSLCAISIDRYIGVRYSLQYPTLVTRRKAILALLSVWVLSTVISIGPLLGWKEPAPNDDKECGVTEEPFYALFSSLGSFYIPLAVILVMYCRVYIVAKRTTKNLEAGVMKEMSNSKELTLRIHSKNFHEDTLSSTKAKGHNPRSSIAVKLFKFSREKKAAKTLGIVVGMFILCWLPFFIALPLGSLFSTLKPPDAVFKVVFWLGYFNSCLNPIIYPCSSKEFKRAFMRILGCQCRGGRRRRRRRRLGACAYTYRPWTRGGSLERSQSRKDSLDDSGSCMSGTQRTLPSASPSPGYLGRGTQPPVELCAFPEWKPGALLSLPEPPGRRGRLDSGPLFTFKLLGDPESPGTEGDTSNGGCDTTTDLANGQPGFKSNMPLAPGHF
T2 sequence (P23944 whole entry): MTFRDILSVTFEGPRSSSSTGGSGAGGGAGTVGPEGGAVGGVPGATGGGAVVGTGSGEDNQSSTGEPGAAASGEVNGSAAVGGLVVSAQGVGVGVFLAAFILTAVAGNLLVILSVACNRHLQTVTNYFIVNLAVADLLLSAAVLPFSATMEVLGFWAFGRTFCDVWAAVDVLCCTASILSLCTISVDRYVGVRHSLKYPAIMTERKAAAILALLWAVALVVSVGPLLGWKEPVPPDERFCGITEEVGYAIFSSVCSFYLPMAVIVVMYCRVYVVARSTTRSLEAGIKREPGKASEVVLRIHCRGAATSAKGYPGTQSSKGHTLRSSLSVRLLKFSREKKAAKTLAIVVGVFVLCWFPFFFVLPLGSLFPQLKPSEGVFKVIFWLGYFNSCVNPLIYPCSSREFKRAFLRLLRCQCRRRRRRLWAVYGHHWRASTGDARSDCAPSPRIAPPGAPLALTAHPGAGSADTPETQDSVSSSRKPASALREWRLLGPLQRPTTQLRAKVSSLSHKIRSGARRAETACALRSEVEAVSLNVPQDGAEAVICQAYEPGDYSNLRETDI
T2 sequence (P43140 whole entry): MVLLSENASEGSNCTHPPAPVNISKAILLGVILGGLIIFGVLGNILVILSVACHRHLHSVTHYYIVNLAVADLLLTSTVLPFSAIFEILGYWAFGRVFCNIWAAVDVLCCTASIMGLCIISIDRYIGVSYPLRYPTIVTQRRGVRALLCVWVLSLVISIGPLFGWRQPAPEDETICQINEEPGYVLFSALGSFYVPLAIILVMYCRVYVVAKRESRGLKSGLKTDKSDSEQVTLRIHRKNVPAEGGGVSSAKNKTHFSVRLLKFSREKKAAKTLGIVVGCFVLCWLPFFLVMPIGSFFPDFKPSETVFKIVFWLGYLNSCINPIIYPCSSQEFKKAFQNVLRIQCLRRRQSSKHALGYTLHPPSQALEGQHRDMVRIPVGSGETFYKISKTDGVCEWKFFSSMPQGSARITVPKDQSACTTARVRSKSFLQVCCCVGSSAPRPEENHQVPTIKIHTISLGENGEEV

[3] = Selectivity ratio (alpha1/alpha2) of the compound
In short: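 α1/α2 selectivity is the antilog of the difference between pA2 at α1- and α2-adrenoreceptors. Each pA2 comes from Schild plots against norepinephrine (α1) or clonidine (α2).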

[4] = target: T2, Adrenergic receptor alpha-1; experiment: pIC50 value was measured in Alpha-1 adrenergic receptor against norepinephrine in rat vas deferens.
[5] = target: T1, Adrenergic receptor alpha-2; experiment: pA2 value was measured in aAlpha-2 adrenergic receptor against clonidine in rat vas deferens.; in short: as §1

| SMILES | pA2 [1] | pA2 [2] | Selectivity ratio [3] | pIC50 [4] | pA2 [5] |
| --- | --- | --- | --- | --- | --- |
| COc1cccc(OC)c1OCCNC[C@H]1C(=O)c2ccccc2O[C@@H]1c1ccccc1 | 4.85 | 8.27 | 2630 | – | – |
| COc1cccc(OC)c1OCCNC[C@H]1Oc2ccccc2O[C@@H]1c1ccccc1 | 4.22 | 8.59 | 23400 | – | – |
| COc1cccc(OC)c1OCCNC[C@H]1Oc2ccccc2O[C@H]1c1ccccc1 | 4.49 | – | 6 | 5.29 | – |
| COc1cccc(OC)c1OCCNC[C@H]1Oc2ccccc2OC1c1ccccc1 (stereo partly specified) | – | 9.3 | – | – | 6.4 |
